Key:
Assay type in all cases: functional, organism-based
[1] = tested on: Mycolicibacterium smegmatis; assay: 100% inhibition of growth of clofazimine resistant Mycobacterium smegmatis 607 strain in vitro
Outline: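 Strain: 20× step-up clofazimine-resistant mutant of M. smegmatis ATCC607. 10^5 viable cells inoculated into modified Kirchner's medium with 0.5% Tween 80. Drugs were added in DMSO (2% final in all tubes). Roller tubes were incubated at 37 °C for 72 h. Growth was read as optical transmission in a spectrophotometer.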

[2] = tested on: Mycolicibacterium smegmatis; assay: 100% inhibition of growth of rifampicin resistant Mycobacterium smegmatis 607 strain in vitro
Outline: (§1)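 M. smegmatis ATCC607-derived strains (one of three used, including a dapsone-sensitive one) were grown in modified Kirchner's medium with 0.5% Tween 80, inoculated with 10^5 viable cells. Drugs were added in DMSO (2% final). Roller tubes were incubated at 37 °C for 72 h. Growth was read as spectrophotometric transmission.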

[3] = tested on: Mycolicibacterium smegmatis; assay: Concentration for 100% inhibition of growth of dapsone sensitive Mycobacterium smegmatis 607 strain in vitro; outline: as §1

| Compound | Concentration [1] | Concentration [2] | Concentration [3] |
| --- | --- | --- | --- |
| Clc1ccc(Nc2cc3nc4ccccc4n(-c4ccc(Cl)cc4)c-3c/c2=N\C2CCCC2)cc1 | 20 µg/mL | 3 µg/mL | 3 µg/mL |
| CCCC/N=c1\cc2n(-c3ccccc3)c3ccccc3nc-2cc1Nc1ccccc1 | 20 µg/mL | 3 µg/mL | 3 µg/mL |
| COC(C/N=c1\cc2n(-c3ccccc3)c3ccccc3nc-2cc1Nc1ccccc1)OC | 100 µg/mL | 4 µg/mL | 4 µg/mL |
| OCCN(CCO)CCC/N=c1\cc2n(-c3ccc(Cl)cc3)c3ccccc3nc-2cc1Nc1ccc(Cl)cc1 | 3 µg/mL | 1 µg/mL | 0.6 µg/mL |
| CC(C)NCCC/N=c1\cc2n(-c3ccc(Cl)cc3)c3ccccc3nc-2cc1Nc1ccc(Cl)cc1 | 2 µg/mL | 0.2 µg/mL | 0.3 µg/mL |
| CCOc1ccc(Nc2cc3nc4ccccc4n(-c4ccc(OCC)cc4)c-3c/c2=N\CCN(CC)CC)cc1 | 5 µg/mL | 1 µg/mL | 1 µg/mL |
| N=c1cc2n(-c3ccccc3)c3ccccc3nc-2cc1Nc1ccccc1 | 12 µg/mL | 8 µg/mL | 3 µg/mL |
| O=C1CCCN1CC/N=c1\cc2n(-c3ccc(Cl)cc3)c3ccccc3nc-2cc1Nc1ccc(Cl)cc1 | 20 µg/mL | 1.6 µg/mL | 1 µg/mL |
| OCC/N=c1\cc2n(-c3ccccc3)c3ccc(Cl)cc3nc-2cc1Nc1ccccc1 | 100 µg/mL | 4 µg/mL | 2 µg/mL |
| CC/N=c1\cc2n(-c3ccccc3)c3ccccc3nc-2cc1Nc1ccccc1 | 20 µg/mL | 3 µg/mL | 3 µg/mL |
| CC1(C)CC(/N=c2\cc3n(-c4ccc(Cl)cc4)c4ccccc4nc-3cc2Nc2ccc(Cl)cc2)CC(C)(C)N1 | 2 µg/mL | 0.5 µg/mL | 0.2 µg/mL |
| CCC/N=c1\cc2n(-c3ccc(Cl)cc3)c3ccccc3nc-2cc1Nc1ccc(Cl)cc1 | 100 µg/mL | 3 µg/mL | 3 µg/mL |
| Clc1ccc(Nc2cc3nc4ccccc4n(-c4ccc(Cl)cc4)c-3c/c2=N\CCCN2CCCCC2)cc1 | 2 µg/mL | 0.3 µg/mL | 0.2 µg/mL |
| CC(CN(C)C)/N=c1\cc2n(-c3ccc(Cl)cc3)c3ccccc3nc-2cc1Nc1ccc(Cl)cc1 (stereo unspecified) | 16 µg/mL | 1.2 µg/mL | 0.8 µg/mL |
| Clc1ccc(Nc2cc3nc4ccccc4n(-c4ccc(Cl)cc4)c-3c/c2=N\C2CCCCC2)cc1 | 20 µg/mL | 1 µg/mL | 2 µg/mL |
| CC(C)/N=c1\cc2n(-c3ccccc3)c3ccccc3nc-2cc1Nc1ccccc1 | 100 µg/mL | 3 µg/mL | 2 µg/mL |
| CC(C/N=c1\cc2n(-c3ccccc3)c3ccccc3nc-2cc1Nc1ccccc1)N(C)C (stereo unspecified) | 4 µg/mL | 1 µg/mL | 0.8 µg/mL |
| Clc1ccc(Nc2cc3nc4ccccc4n(-c4ccc(Cl)cc4)c-3c/c2=N\CCCN2CCOCC2)cc1 | 12 µg/mL | 0.4 µg/mL | 0.5 µg/mL |
| O=C1CCCN1CCC/N=c1\cc2n(-c3ccc(Cl)cc3)c3ccccc3nc-2cc1Nc1ccc(Cl)cc1 | 20 µg/mL | 2 µg/mL | 2 µg/mL |
| CCNCCC/N=c1\cc2n(-c3ccc(Cl)cc3)c3ccccc3nc-2cc1Nc1ccc(Cl)cc1 | 1 µg/mL | 0.2 µg/mL | 0.2 µg/mL |
| CN1CCN(CCC/N=c2\cc3n(-c4ccc(Cl)cc4)c4ccccc4nc-3cc2Nc2ccc(Cl)cc2)CC1 | 1 µg/mL | 0.3 µg/mL | 0.3 µg/mL |

| Compound | Concentration [1] | Concentration [2] | Concentration [3] |
| --- | --- | --- | --- |
| CC(C)CC/N=c1\cc2n(-c3ccc(Cl)cc3)c3ccccc3nc-2cc1Nc1ccc(Cl)cc1 | 80 µg/mL | 3 µg/mL | 2 µg/mL |
| Clc1ccc(Nc2cc3nc4ccccc4n(-c4ccc(Cl)cc4)c-3c/c2=N\CCCNC2CCCCC2)cc1 | 1 µg/mL | 0.2 µg/mL | 0.2 µg/mL |
| CN1CCN(CCC/N=c2\cc3n(-c4ccccc4)c4ccccc4nc-3cc2Nc2ccccc2)CC1 | 1 µg/mL | 0.5 µg/mL | 0.5 µg/mL |
| Clc1ccc(Nc2cc3nc4ccccc4n(-c4ccc(Cl)cc4)c-3c/c2=N\CCCN2CCCC2)cc1 | 0.8 µg/mL | 0.3 µg/mL | 0.3 µg/mL |
| OCC/N=c1\cc2n(-c3ccccc3)c3ccccc3nc-2cc1Nc1ccccc1 | 20 µg/mL | 5 µg/mL | 3 µg/mL |
| OCCCN1CCN(CCC/N=c2\cc3n(-c4ccc(Cl)cc4)c4ccccc4nc-3cc2Nc2ccc(Cl)cc2)CC1 | 2 µg/mL | 0.5 µg/mL | 0.6 µg/mL |
| CCOc1ccc(Nc2cc3nc4ccccc4n(-c4ccc(OCC)cc4)c-3c/c2=N\CCO)cc1 | 20 µg/mL | 10 µg/mL | 5 µg/mL |
| CCN(CC)CC/N=c1\cc2n(-c3ccc(C)cc3)c3ccccc3nc-2cc1Nc1ccc(C)cc1 | 3 µg/mL | 0.5 µg/mL | 0.5 µg/mL |
| CCN(CC)CCCC(C)/N=c1\cc2n(-c3ccccc3)c3ccccc3nc-2cc1Nc1ccccc1 (stereo unspecified) | 2 µg/mL | 0.4 µg/mL | 0.3 µg/mL |
| c1ccc(Nc2cc3nc4ccccc4n(-c4ccccc4)c-3c/c2=N\CC2CCNCC2)cc1 | 0.6 µg/mL | 0.3 µg/mL | 0.3 µg/mL |
| c1ccc(Nc2cc3nc4ccccc4n(-c4ccccc4)c-3c/c2=N\C2CCCCCC2)cc1 | 20 µg/mL | 2 µg/mL | 2 µg/mL |
| OC1CCC(/N=c2\cc3n(-c4ccc(Cl)cc4)c4ccccc4nc-3cc2Nc2ccc(Cl)cc2)CC1 (stereo unspecified) | 30 µg/mL | 4 µg/mL | 2 µg/mL |
| Cc1ccc(Nc2cc3nc4ccccc4n(-c4ccc(C)cc4)c-3c/c2=N\C2CCCCC2)cc1 | 100 µg/mL | 8 µg/mL | 8 µg/mL |
| Clc1ccc(Nc2cc3nc4ccccc4n(-c4ccc(Cl)cc4)c-3c/c2=N\CCN2CCNCC2)cc1 | 0.8 µg/mL | 0.2 µg/mL | 0.2 µg/mL |
| Cc1ccc(Nc2cc3nc4ccccc4n(-c4ccc(C)cc4)c-3c/c2=N\CCCNC2CCCCC2)cc1 | 0.5 µg/mL | 0.2 µg/mL | 0.2 µg/mL |
| CCN1CCCC(/N=c2\cc3n(-c4ccc(Cl)cc4)c4ccccc4nc-3cc2Nc2ccc(Cl)cc2)C1 (stereo unspecified) | 8 µg/mL | 0.5 µg/mL | 0.5 µg/mL |
| CCCCN(CCCC)CCC/N=c1\cc2n(-c3ccc(Cl)cc3)c3ccccc3nc-2cc1Nc1ccc(Cl)cc1 | 12 µg/mL | 0.8 µg/mL | 0.4 µg/mL |
| CC(C)C/N=c1\cc2n(-c3ccccc3)c3ccccc3nc-2cc1Nc1ccccc1 | 20 µg/mL | 3 µg/mL | 2 µg/mL |
| OCCNCC/N=c1\cc2n(-c3ccccc3)c3ccc(Cl)cc3nc-2cc1Nc1ccccc1 | 20 µg/mL | 10 µg/mL | 5 µg/mL |
| CC(C)C/N=c1\cc2n(-c3ccc(Cl)cc3)c3ccccc3nc-2cc1Nc1ccc(Cl)cc1 | 100 µg/mL | 4 µg/mL | 4 µg/mL |
| c1ccc(Nc2cc3nc4ccccc4n(-c4ccccc4)c-3c/c2=N\CCCN2CCCCC2)cc1 | 1 µg/mL | 0.3 µg/mL | 0.3 µg/mL |

Reference: ChEMBL document CHEMBL1124233, “Clofazimine analogues active against a clofazimine-resistant organism” (J Med Chem, 1988)
